Active and inactive are the calls of the source. The calls are words filed in the database; no cut-off is given here.
What was measured:
[1] = Retention time of the compound by HPLC analysis; format: physicochemical
[2] = molecular target: T1, Peptidyl-prolyl cis-trans isomerase A (Homo sapiens, UniProt P62937); assay: Inhibition of CypA (unknown origin) assessed as peptidyl-prolyl cis-trans isomerase activity using N-succinyl-Ala-Ala-Pro-Phe-p-nitroanilide as substrate by spectrophotometry
Target sequence in this assay (P62937 whole entry): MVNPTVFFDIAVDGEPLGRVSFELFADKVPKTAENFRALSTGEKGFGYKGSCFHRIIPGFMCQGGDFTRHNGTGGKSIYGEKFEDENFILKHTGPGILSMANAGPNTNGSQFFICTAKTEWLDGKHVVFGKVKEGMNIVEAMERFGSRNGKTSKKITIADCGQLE

Enterovirus A71 [3] = assay: Antiviral activity against EV71 infected in RD cells after 24 hrs by luciferase assay; format: functional, organism-based; conditions: Enterovirus A
[4] = Cytotoxicity against human RD cells after 24 hrs by WST-1 assay; format: cell-based
[5] = molecular target: T1, Peptidyl-prolyl cis-trans isomerase A; assay: Inhibition of CypA (unknown origin) assessed as peptidyl-prolyl cis-trans isomerase activity at 10 uM using N-succinyl-Ala-Ala-Pro-Phe-p-nitroanilide as substrate by spectrophotometry
Target sequence in this assay (P62937 whole entry, looked up): as the sequence (P62937 whole entry) above

Enterovirus A71 [6] = assay: Antiviral activity against EV71; format: functional, organism-based; conditions: Enterovirus A
Enterovirus A71 [7] = assay: Potency index, Ratio of EC50 for cyclosporin A to EC50 for compound for antiviral activity against EV71; format: functional
Enterovirus A71 [8] = assay: Antiviral activity against EV71 infected in RD cells assessed as decrease in viral protein1 level by western blot analysis; format: functional, organism-based
Method in brief: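 EV71 VP1 protein detected by western blot in a dose series of 5, 1, 0.2 and 0.04 μM. NITD008 at 5 μM serves as positive control.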

Enterovirus A71 [9] = assay: Antiviral activity against EV71 infected in RD cells assessed as decrease in viral RNA level at 5 uM after qRT-PCR analysis; format: functional; conditions: Enterovirus A, read-out: INH
Method in brief: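 Cells are infected with wild-type or S243P mutant EV71 and treated at 5 μM. Viral RNA is reported as a percentage of untreated control cells, with GAPDH mRNA as internal control. Each point is the average of three replicates.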

Enterovirus A71 [10] = assay: Antiviral activity against EV71 infected in RD cells at 0.31 to 5 uM after 24 hrs by luciferase assay in presence of NK-1.8K; format: functional
Enterovirus A71 [11] = assay: Antiviral activity against EV71 infected in RD cells at 0.31 to 5 uM after 24 hrs by luciferase assay in presence of NITD008; format: functional
Enterovirus A71 [12] = assay: Antiviral activity against EV71 infected in RD cells at 0.08 uM after 24 hrs by luciferase assay in presence of NK-1.8K; format: functional, organism-based
Enterovirus A71 [13] = assay: Antiviral activity against EV71 infected in RD cells at 0.08 uM after 24 hrs by luciferase assay in presence of NITD008; format: functional, organism-based
[14] = Cytotoxicity against ICR mouse T spleen cells assessed as inhibition of cell proliferation after 72 hrs by MTT assay; format: cell-based
Method in brief: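 Proliferation of T and B spleen cells, each from one mouse, run as triplicate sets per assay. IC50 is the mean ± SD of three experiments.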

[15] = Cytotoxicity against ICR mouse B spleen cells assessed as inhibition of cell proliferation after 72 hrs by MTT assay; format: cell-based

For O=C(NC(=O)c1ccc(O)cc1O)NC1c2ccccc2-c2ccccc21, the Retention_time [1] was 5.44 min, the IC50 ([2]; read-out: IC50) was 10 µM and the EC50 (Enterovirus A71 [3]) was greater than 25 µM. It also gave a CC50 at 24 h [4] greater than 25 µM and an inhibition [5] of 21.4%.

For CCOC(=O)/C=C/[C@H](C[C@@H]1CCNC1=O)NC(=O)[C@@H](CC(=O)[C@@H](NC(=O)c1cc(C)on1)C(C)C)Cc1ccc(F)cc1, the EC50 (Enterovirus A71 [6]) was 0.014 µM.

In the case of O=C(NC(=O)c1c(O)cccc1O)NC1c2ccccc2-c2cccc(F)c21 (centres undefined), the Retention_time [1] is reported as 4.7 min, the IC50 ([2]; read-out: IC50) is reported as 0.94 µM and the EC50 (Enterovirus A71 [3]) is reported as 1.13 µM. For the same molecule, the CC50 at 24 h [4] was greater than 25 µM.

In the case of C/C=C/C[C@@H](C)[C@@H](O)[C@H]1C(=O)N[C@@H](CC)C(=O)N(C)CC(=O)N(C)[C@@H](CC(C)C)C(=O)N[C@@H](C(C)C)C(=O)N(C)[C@@H](CC(C)C)C(=O)N[C@@H](C)C(=O)N[C@H](C)C(=O)N(C)[C@@H](CC(C)C)C(=O)N(C)[C@@H](CC(C)C)C(=O)N(C)[C@@H](C(C)C)C(=O)N1C [CYCLOSPORINE], the EC50 (Enterovirus A71 [3]) is reported as 3.66 µM.

O=C(NC(=O)c1c(O)cccc1O)NC1c2ccc(F)cc2-c2ccc(F)cc21 (centres undefined) gave a Retention_time [1] of 4.94 min, an IC50 ([2]; read-out: IC50) of 10.3 µM and an EC50 (Enterovirus A71 [3]) of 1.08 µM. For the same molecule, the CC50 at 24 h [4] was greater than 25 µM.

Work on O=C(NC(=O)c1c(O)cccc1O)NC1c2ccccc2C2CCCCC21 (racemic) yielded a Retention_time [1] of 5.41 min, an IC50 ([2]; read-out: IC50) of 10 µM and an EC50 (Enterovirus A71 [3]) of 4.31 µM. For the same molecule, the CC50 at 24 h [4] was greater than 25 µM and the inhibition [5] was 27.6%.

For O=C(NC(=O)c1ccccc1F)NC1c2ccccc2C2CCCCC21 (racemic), the Retention_time [1] was 9.04 min, the IC50 ([2]; read-out: IC50) was 10 µM and the EC50 (Enterovirus A71 [3]) was 5.25 µM. For the same molecule, the CC50 at 24 h [4] was greater than 25 µM and the inhibition [5] was 33.5%.

With O=C(NC(=O)c1c(O)cccc1O)NC1c2ccccc2-c2cc(F)ccc21 (centres undefined) the “Ratio EC50” value (Enterovirus A71 [7]) was 9.9, the Retention_time [1] was 8.07 min and the IC50 ([2]; read-out: IC50) was 2.76 µM. For the same molecule, the EC50 (Enterovirus A71 [3]) was 0.37 µM, the CC50 at 24 h [4] was greater than 25 µM and the inhibition (Enterovirus A71 [8]) was “Dose-dependent effect”. For the same molecule, the inhibition at 5 µM (Enterovirus A71 [9]) was 3%, the “%max” value (Enterovirus A71 [10]) was 20% and the “%max” value (Enterovirus A71 [11]) was 20%. For the same molecule, the Activity (Enterovirus A71 [12]) was “inactive” and the Activity (Enterovirus A71 [13]) was “inactive”.

With Cc1ccc2c(c1)-c1ccccc1C2NC(=O)NC(=O)c1ccccc1F (centres undefined) the Retention_time [1] was 8.84 min, the IC50 ([2]; read-out: IC50) was 10 µM and the EC50 (Enterovirus A71 [3]) was 0.92 µM. For the same molecule, the CC50 at 24 h [4] was greater than 10 µM and the inhibition [5] was 28.7%.

With O=C(NC(=O)c1ccccc1F)NC1c2ccccc2-c2cc(Cl)ccc21 (centres undefined) the Retention_time [1] was 6.6 min, the IC50 ([2]; read-out: IC50) was 10.8 µM and the EC50 (Enterovirus A71 [3]) was 3.34 µM. It also gave a CC50 at 24 h [4] greater than 25 µM.

O=C(NC(=O)c1c(O)cccc1O)NC1c2ccccc2-c2cc(C(F)(F)F)ccc21 (centres undefined) gave a Retention_time [1] of 5.68 min, an EC50 (Enterovirus A71 [3]) greater than 10 µM and a CC50 at 24 h [4] greater than 25 µM. It also gave an inhibition [5] of 20.3%.

O=C(NC(=O)c1c(O)cccc1O)NC1c2ccccc2-c2cc3ccccc3cc21 (centres undefined) gave a Retention_time [1] of 5.07 min, an IC50 ([2]; read-out: IC50) of 10 µM and an EC50 (Enterovirus A71 [3]) of 1.92 µM. The CC50 at 24 h [4] was greater than 25 µM and the inhibition [5] was 39.1%.

With O=C(NC(=O)c1c(O)cccc1O)NC1c2ccccc2-c2ccccc21 the EC50 (Enterovirus A71 [3]) was 3.36 µM, the CC50 at 24 h [4] was greater than 20 µM and the IC50 [14] was 33 µM. It also gave an IC50 [15] of 51.9 µM.

Work on Cc1ccc2c(c1)-c1ccccc1C2NC(=O)NC(=O)c1c(O)cccc1O (centres undefined) yielded a Retention_time [1] of 4.42 min, an IC50 ([2]; read-out: IC50) of 11.6 µM and an EC50 (Enterovirus A71 [3]) of 2.72 µM. It also gave a CC50 at 24 h [4] greater than 25 µM.

Molecule O=C(NCc1ccccc1F)NC1c2ccccc2-c2ccccc21 has a Retention_time [1] of 5.57 min, an IC50 ([2]; read-out: IC50) of 10 µM and an EC50 (Enterovirus A71 [3]) greater than 25 µM. It also gave a CC50 at 24 h [4] greater than 25 µM and an inhibition [5] of 17.8%.

O=C(NC(=O)c1c(O)cccc1O)NC1c2ccccc2-c2cc(Cl)ccc21 (centres undefined) gave a Retention_time [1] of 4.19 min, an IC50 ([2]; read-out: IC50) of 1.22 µM and an EC50 (Enterovirus A71 [3]) of 0.46 µM. For the same molecule, the CC50 at 24 h [4] was greater than 25 µM.

Work on O=C(NC(=O)c1ccccc1F)NC1c2ccccc2-c2ccccc21 yielded an EC50 (Enterovirus A71 [3]) of 1.07 µM, a CC50 at 24 h [4] greater than 20 µM and an IC50 [14] greater than 100 µM. It also gave an IC50 [15] greater than 100 µM.

O=C(NCc1c(O)cccc1O)NC1c2ccccc2-c2ccccc21 showed a Retention_time [1] of 5.37 min, an IC50 ([2]; read-out: IC50) of 10 µM and an EC50 (Enterovirus A71 [3]) greater than 10 µM. The CC50 at 24 h [4] was greater than 25 µM and the inhibition [5] was 9.25%.

In the case of O=C(NC(=O)c1ccccc1F)NC1c2ccccc2-c2cc(F)ccc21 (centres undefined), the Retention_time [1] is reported as 6.15 min, the IC50 ([2]; read-out: IC50) is reported as 10.3 µM and the EC50 (Enterovirus A71 [3]) is reported as 2.11 µM. For the same molecule, the CC50 at 24 h [4] was greater than 10 µM.

In the case of O=C(NC(=O)c1cc(O)cc(O)c1)NC1c2ccccc2-c2ccccc21, the Retention_time [1] is reported as 7.88 min, the IC50 [2] is reported as “Not Active” and the EC50 (Enterovirus A71 [3]) is reported as greater than 25 µM. The CC50 at 24 h [4] was greater than 25 µM.

Molecule O=C(NC(=O)c1c(F)cccc1F)NC1c2ccccc2-c2ccccc21 has an EC50 (Enterovirus A71 [3]) of 5.85 µM and a CC50 at 24 h [4] greater than 20 µM.

For O=C(NC(=O)c1ccccc1F)NC1c2ccccc2-c2cccc(F)c21 (centres undefined), the Retention_time [1] was 6.02 min, the IC50 ([2]; read-out: IC50) was 10.4 µM and the EC50 (Enterovirus A71 [3]) was 0.66 µM. It also gave a CC50 at 24 h [4] greater than 25 µM.

Molecule O=C(NC(=O)c1cc(F)ccc1O)NC1c2ccccc2-c2ccccc21 has a Retention_time [1] of 8.91 min, an IC50 ([2]; read-out: IC50) of 10 µM and an EC50 (Enterovirus A71 [3]) of 3.78 µM. It also gave a CC50 at 24 h [4] greater than 25 µM and an inhibition [5] of 27.7%.

For O=C(Cc1ccccc1F)NC(=O)NC1c2ccccc2-c2ccccc21, the Retention_time [1] was 6.05 min, the IC50 ([2]; read-out: IC50) was 10 µM and the EC50 (Enterovirus A71 [3]) was greater than 10 µM. For the same molecule, the CC50 at 24 h [4] was greater than 50 µM and the inhibition [5] was 16.9%.

Reference: ChEMBL document CHEMBL3739281, “Identification, synthesis and pharmacological evaluation of novel anti-EV71 agents via cyclophilin A inhibition” (Bioorg Med Chem Lett, 2015)
